ChEMBL document CHEMBL1177669, “Synthesis and biological study of 3-(phenylsulfonyl)thieno[2,3-e][1,2,3]triazolo[1,5-a]pyrimidines as potent and selective serotonin 5-HT6 receptor antagonists” (Bioorg Med Chem, 2010)

Tests used:
[1] = molecular target: T1, 5-hydroxytryptamine receptor 6 (Homo sapiens, UniProt P50406); assay: Antagonist activity at human recombinant 5HT6 receptor expressed in HEK293 cells assessed as inhibition of serotonin-induced cAMP production; type: functional, cell-based
How it was run: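 HEK293 cells stably expressing recombinant human 5-HT6R, stimulated with serotonin. cAMP from adenylyl cyclase measured by LANCE. Compounds screened at 5 and 10 μM. IC50 determined for compounds giving more than 50% inhibition of cAMP synthesis at 5 μM.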

[2] = molecular target: T1, 5-hydroxytryptamine receptor 6; assay: Binding affinity to human recombinant 5HT6 receptor expressed in HEK293 cells by radioligand displacement assay; type: cell-based
How it was run: (§1)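 Competitive radioligand binding at the 5-HT6 receptor, run by MDS Pharma Services as part of a serotonin receptor panel. IC50 and Ki values derived.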

[3] = molecular target: T1, 5-hydroxytryptamine receptor 6; assay: Binding affinity to 5HT6 receptor; how it was run: as §1
[4] = molecular target: T1, 5-hydroxytryptamine receptor 6; assay: Displacement of radioligand from human recombinant 5HT6 receptor in competitive radioligand binding assay

T1 sequence (P50406 whole entry): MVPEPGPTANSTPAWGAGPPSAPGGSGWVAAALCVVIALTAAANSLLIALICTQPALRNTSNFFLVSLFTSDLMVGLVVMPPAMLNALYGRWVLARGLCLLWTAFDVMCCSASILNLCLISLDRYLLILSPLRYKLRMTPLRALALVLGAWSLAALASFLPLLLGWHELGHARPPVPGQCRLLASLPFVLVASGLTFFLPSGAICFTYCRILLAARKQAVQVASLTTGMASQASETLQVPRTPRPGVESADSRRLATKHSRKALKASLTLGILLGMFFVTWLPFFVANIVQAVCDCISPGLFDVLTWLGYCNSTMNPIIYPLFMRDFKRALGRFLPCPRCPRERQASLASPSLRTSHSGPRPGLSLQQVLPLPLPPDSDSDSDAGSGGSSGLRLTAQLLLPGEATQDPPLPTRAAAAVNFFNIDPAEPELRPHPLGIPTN

Row | SMILES | IC50 [1] | IC50 [2] | other results
1 | CN(Cc1cccnc1)c1nc2c(S(=O)(=O)c3ccccc3)nnn2c2ccsc12 | 500 nM | > 30 nM | –
2 | CC12CC3CC(C)(C1)CC(Nc1nc4c(S(=O)(=O)c5ccccc5)nnn4c4ccsc14)(C3)C2 | – | 56.7 nM | Ki [2]: 26.3 nM
3 | CC(Nc1nc2c(S(=O)(=O)c3ccccc3)nnn2c2ccsc12)C12CC3CC(CC(C3)C1)C2 (centres undefined) | – | 221 nM | Ki [2]: 103 nM
4 | CN(C)CCNc1nc2c(S(=O)(=O)c3ccccc3)nnn2c2ccsc12 | – | > 300 nM | –
5 | O=S(=O)(c1cccc(Cl)c1)c1nnn2c1nc(NCc1cccnc1)c1sccc12 | 1250 nM | 31.7 nM | Ki [2]: 14.7 nM
6 | CCC(C)Nc1nc2c(S(=O)(=O)c3ccccc3)nnn2c2ccsc12 (centres undefined) | – | – | IC50 [3]: 9.6 nM
7 | O=S(=O)(c1ccccc1)c1nnn2c1nc(NCc1cccnc1)c1sccc12 | 260 nM | > 30 nM | –
8 | Cc1ccc(C)c(S(=O)(=O)c2nnn3c2nc(NC(C)C)c2sccc23)c1 | 350 nM | 28.3 nM | –
9 | CC(C)CCNc1nc2c(S(=O)(=O)c3ccc(Br)cc3)nnn2c2ccsc12 | – | 34.3 nM | Ki [2]: 15.9 nM
10 | O=S(=O)(c1ccccc1)c1nnn2c1nc(NC1CCCC1)c1sccc12 | 140 nM | 11.9 nM | Ki [2]: 5.5 nM
11 | O=S(=O)(c1ccccc1)c1nnn2c1nc(NCC1CCCO1)c1sccc12 (centres undefined) | 63 nM | 17.5 nM | Ki [2]: 8.1 nM
12 | O=S(=O)(c1ccc(Br)cc1)c1nnn2c1nc(NCc1ccc3c(c1)OCO3)c1sccc12 | – | 62.1 nM | Ki [2]: 28.8 nM
13 | CN(C)CCN(C)c1nc2c(S(=O)(=O)c3ccccc3)nnn2c2ccsc12 | 870 nM | > 300 nM | –
14 | CC(C)Nc1nc2c(S(=O)(=O)c3ccccc3)nnn2c2ccsc12 | 370 nM | 65 nM | Ki [2]: 30.2 nM
15 | O=S(=O)(c1ccccc1)c1nnn2c1nc(NCc1ccco1)c1sccc12 | 40 nM | 6.1 nM | Ki [2]: 2.8 nM
16 | O=S(=O)(c1cccc(Cl)c1)c1nnn2c1nc(Nc1cccc(C(F)(F)F)c1)c1sccc12 | 1070 nM | – | –
17 | O=S(=O)(c1ccccc1)c1nnn2c1nc(NCc1ccccc1)c1sccc12 | 59 nM | – | –
18 | COc1ccccc1CNc1nc2c(S(=O)(=O)c3ccccc3)nnn2c2ccsc12 | 290 nM | – | –
19 | CCc1ccc(S(=O)(=O)c2nnn3c2nc(NCCCOC)c2sccc23)cc1 | > 5000 nM | – | –
20 | Cc1ccc(C)c(S(=O)(=O)c2nnn3c2nc(N)c2sccc23)c1 | 1220 nM | 99.1 nM | Ki [2]: 46 nM

Row | SMILES | IC50 [1] | IC50 [2] | other results
21 | Cc1ccc(S(=O)(=O)c2nnn3c2nc(Nc2cccc(C)c2)c2sccc23)cc1 | 5220 nM | – | –
22 | Cc1cccc(Nc2nc3c(S(=O)(=O)c4ccc(C(C)C)cc4)nnn3c3ccsc23)c1C | 1000 nM | – | –
23 | COc1cccc(Nc2nc3c(S(=O)(=O)c4ccc(C(C)C)cc4)nnn3c3ccsc23)c1 | 900 nM | – | –
24 | O=S(=O)(c1ccccc1)c1nnn2c1nc(NCc1cccs1)c1sccc12 | 110 nM | 3.6 nM | Ki [2]: 1.7 nM
25 | Cc1ccc(C)c(S(=O)(=O)c2nnn3c2nc(N2CCOCC2)c2sccc23)c1 | 1930 nM | – | –
26 | O=S(=O)(c1ccccc1)c1nnn2c1nc(NCc1ccc(Cl)cc1)c1sccc12 | 1170 nM | – | –
27 | O=S(=O)(c1ccccc1)c1nnn2c1nc(NC1CCCCC1)c1sccc12 | 200 nM | 6.9 nM | Ki [2]: 3.2 nM
28 | COc1ccccc1Nc1nc2c(S(=O)(=O)c3ccc(Cl)cc3)nnn2c2ccsc12 | 1150 nM | – | –
29 | CCc1ccc(S(=O)(=O)c2nnn3c2nc(NC(C)C)c2sccc23)cc1 | 1600 nM | – | –
30 | O=S(=O)(c1ccc(Cl)cc1)c1nnn2c1nc(NCc1ccccc1)c1sccc12 | 270 nM | – | –
31 | COc1ccccc1CNc1nc2c(S(=O)(=O)c3ccc(Br)cc3)nnn2c2ccsc12 | 930 nM | – | –
32 | Cc1ccc(S(=O)(=O)c2nnn3c2nc(Nc2cccc(F)c2)c2sccc23)cc1 | 3810 nM | – | –
33 | O=S(=O)(c1ccc(Cl)cc1)c1nnn2c1nc(NC1CCCCC1)c1sccc12 | 960 nM | – | –
34 | COCCCNc1nc2c(S(=O)(=O)c3ccc(Cl)cc3)nnn2c2ccsc12 | > 5000 nM | – | –
35 | O=S(=O)(c1cccc(Cl)c1)c1nnn2c1nc(N1CCOCC1)c1sccc12 | 1040 nM | – | –
36 | Cc1ccc(S(=O)(=O)c2nnn3c2nc(Nc2ccc(Cl)cc2)c2sccc23)cc1C | 1430 nM | – | –
37 | Cc1ccc(S(=O)(=O)c2nnn3c2nc(NCc2ccccc2Cl)c2sccc23)cc1C | 600 nM | – | –
38 | O=S(=O)(c1ccccc1)c1nnn2c1nc(N1CCCC1)c1sccc12 | – | 188 nM | Ki [2]: 87.5 nM
39 | CN(Cc1ccccc1)c1nc2c(S(=O)(=O)c3ccc(Cl)cc3)nnn2c2ccsc12 | 1190 nM | – | –
40 | O=S(=O)(c1cccc(Cl)c1)c1nnn2c1nc(Nc1ccc(F)cc1)c1sccc12 | 2500 nM | – | –

Row | SMILES | IC50 [1] | IC50 [2] | other results
41 | O=S(=O)(c1cccc(Cl)c1)c1nnn2c1nc(NC1CCCCCC1)c1sccc12 | 140 nM | – | –
42 | O=S(=O)(c1ccccc1)c1nnn2c1nc(NCc1ccccc1Cl)c1sccc12 | 32 nM | – | –
43 | CCc1cccc(Nc2nc3c(S(=O)(=O)c4ccc(C)cc4)nnn3c3ccsc23)c1 | 1380 nM | – | –
44 | CN(C)c1nc2c(S(=O)(=O)c3ccccc3)nnn2c2ccsc12 | – | > 30 nM | IC50 [4]: > 300 nM
45 | Cc1ccc(S(=O)(=O)c2nnn3c2nc(NCc2cccs2)c2sccc23)cc1C | 90 nM | – | –
46 | O=S(=O)(c1ccccc1)c1nnn2c1nc(NC1CCCCCC1)c1sccc12 | 170 nM | – | –
47 | COCCCNc1nc2c(S(=O)(=O)c3ccccc3)nnn2c2ccsc12 | 260 nM | – | –
48 | Cc1ccc(C)c(Nc2nc3c(S(=O)(=O)c4cccc(Cl)c4)nnn3c3ccsc23)c1 | 740 nM | – | –
49 | Cc1ccc(S(=O)(=O)c2nnn3c2nc(NCc2ccc(F)cc2)c2sccc23)cc1 | 740 nM | – | –
50 | CC(C)CCNc1nc2c(S(=O)(=O)c3cccc(Cl)c3)nnn2c2ccsc12 | 68 nM | – | –
51 | O=S(=O)(c1ccc(Cl)cc1)c1nnn2c1nc(NCc1cccs1)c1sccc12 | 650 nM | – | –
52 | CN(C)CCN(C)c1nc2c(S(=O)(=O)c3cccc(Cl)c3)nnn2c2ccsc12 | 580 nM | – | –
53 | Cc1cc(Cl)cc(Nc2nc3c(S(=O)(=O)c4ccc(C)c(C)c4)nnn3c3ccsc23)c1 | 2260 nM | – | –
54 | CCc1ccc(S(=O)(=O)c2nnn3c2nc(NCCc2ccccc2)c2sccc23)cc1 | 1050 nM | – | –
55 | Cc1ccc(C)c(S(=O)(=O)c2nnn3c2nc(NC2CCCC2)c2sccc23)c1 | 590 nM | – | –
56 | Cc1ccc(S(=O)(=O)c2nnn3c2nc(NCc2ccccc2)c2sccc23)cc1 | 260 nM | – | –
57 | Cc1ccc(S(=O)(=O)c2nnn3c2nc(NCCc2ccccc2)c2sccc23)cc1 | 960 nM | – | –
58 | Cc1ccc(C)c(S(=O)(=O)c2nnn3c2nc(NCCc2ccccc2)c2sccc23)c1 | 670 nM | – | –
